Experiments:
[1] = Phytotoxicity against Triticum aestivum (wheat) assessed as growth inhibition at 75 g/ha pre-emergence treatment measured after 15 days by crop-selectivity assay; format: organism-based; details: in vivo, read-out: GI
Method in brief: (§1)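 Compounds were formulated as 100 g/L emulsifiable concentrates, with DMF as solvent and Tween-80 as emulsifier, then diluted in water to the required rate. They were sprayed on pot-grown plants in a greenhouse, in clay soil (pH 6.5, 1.6% organic matter, 37.3% clay, CEC 12.1 cmol/kg). Untreated and DMF-treated plants served as controls. Percent growth inhibition was scored visually 15 days after treatment.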

[2] = Phytotoxicity against Zea mays (maize) assessed as growth inhibition at 15 g/ha post-emergence treatment measured after 15 days by crop-selectivity assay; format: organism-based; details: in vivo, read-out: GI; method in brief: as §1
[3] = Phytotoxicity against Glycine max (soybean) assessed as growth inhibition at 30 g/ha post-emergence treatment measured after 15 days by crop-selectivity assay; format: organism-based; details: in vivo, read-out: GI
[4] = Phytotoxicity against Oryza sativa (rice) assessed as growth inhibition at 15 g/ha pre-emergence treatment measured after 15 days by crop-selectivity assay; format: organism-based; details: in vivo, read-out: GI
[5] = Phytotoxicity against Triticum aestivum (wheat) assessed as growth inhibition at 150 g/ha pre-emergence treatment measured after 15 days by crop-selectivity assay; format: organism-based; details: in vivo, read-out: GI
[6] = Phytotoxicity against Oryza sativa (rice) assessed as growth inhibition at 75 g/ha pre-emergence treatment measured after 15 days by crop-selectivity assay; format: organism-based; details: in vivo, read-out: GI
[7] = Phytotoxicity against Zea mays (maize) assessed as growth inhibition at 30 g/ha post-emergence treatment measured after 15 days by crop-selectivity assay; format: organism-based; details: in vivo, read-out: GI; method in brief: as §1
Abutilon theophrasti [8] = assay: Herbicidal activity against Abutilon theophrasti (velvetleaf) assessed as weed growth inhibition at 75 g/ha pre-emergence treatment […]; format: functional; details: read-out: GI
Method in brief: (§2)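 Pot-grown plants in the greenhouse, in clay soil (pH 6.5, 1.6% organic matter, 37.3% clay, CEC 12.1 cmol/kg). Compound was made up as a 100 g/L emulsified concentrate (DMF, Tween-80), diluted in water and sprayed at 75 g ai/ha. Pre-emergence spraying was 24 h after sowing; post-emergence at two-leaf (dicots) or one-leaf (monocots) stage. Untreated and DMF controls. Percent growth inhibition scored visually 15 days post-treatment.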

[9] = Phytotoxicity against Oryza sativa (rice) assessed as growth inhibition at 150 g/ha pre-emergence treatment measured after 15 days by crop-selectivity assay; format: organism-based; details: in vivo, read-out: GI
Amaranthus blitum = assay: Herbicidal activity against Amaranthus blitum assessed as weed growth inhibition at 75 g/ha pre-emergence treatment […]; format: functional; details: read-out: GI; method in brief: as §2
Gossypium [10] = assay: Phytotoxicity against Gossypium (cotton) assessed as growth inhibition at 75 g/ha pre-emergence treatment measured after 15 days by crop-selectivity assay; format: organism-based; details: in vivo, other, 360 h
Echinochloa crus-galli [11] = assay: Herbicidal activity against Echinochloa crus-galli (barnyard grass) (barnyard grass) assessed as weed growth inhibition at 75 g/ha pre-emergence treatment […]; format: functional; details: read-out: GI; method in brief: as §2
[12] = Phytotoxicity against Gossypium (cotton) assessed as growth inhibition at 30 g/ha post-emergence treatment measured after 15 days by crop-selectivity assay; format: organism-based; details: in vivo, read-out: GI
[13] = Phytotoxicity against Brassica rapa subsp. oleifera assessed as growth inhibition at 150 g/ha pre-emergence treatment measured after 15 days by crop-selectivity assay; format: organism-based; details: in vivo, read-out: GI
Gossypium [14] = assay: Phytotoxicity against Gossypium (cotton) assessed as growth inhibition at 15 g/ha pre-emergence treatment measured after 15 days by crop-selectivity assay; format: organism-based; details: in vivo, other, 360 h
Digitaria sanguinalis [15] = assay: Herbicidal activity against crabgrass Digitaria sanguinalis(hairy crabgrass) assessed as weed growth inhibition at 75 g/ha post-emergence treatment […]; format: functional; details: read-out: GI; method in brief: as §2
Glycine max [16] = assay: Phytotoxicity against Glycine max (soybean) assessed as growth inhibition at 7.5 g/ha pre-emergence treatment measured after 15 days by crop-selectivity assay; format: organism-based; details: in vivo, other, 360 h
[17] = Phytotoxicity against Brassica rapa subsp. oleifera assessed as growth inhibition at 15 g/ha post-emergence treatment measured after 15 days by crop-selectivity assay; format: organism-based; details: in vivo, read-out: GI
Glycine max [18] = assay: Phytotoxicity against Glycine max (soybean) assessed as growth inhibition at 15 g/ha pre-emergence treatment measured after 15 days by crop-selectivity assay; format: organism-based; details: in vivo, other, 360 h
[19] = system: Brassica rapa subsp. oleifera; assay: Phytotoxicity against Brassica rapa subsp. oleifera assessed as growth inhibition at 7.5 g/ha pre-emergence treatment measured after 15 days by crop-selectivity assay; format: organism-based; details: in vivo, other, 360 h
Chenopodium album [20] = assay: Herbicidal activity against fat hen Chenopodium album assessed as weed growth inhibition at 75 g/ha pre-emergence treatment […]; format: functional; details: read-out: GI; method in brief: as §2
[21] = Phytotoxicity against Oryza sativa (rice) assessed as growth inhibition at 15 g/ha post-emergence treatment measured after 15 days by crop-selectivity assay; format: organism-based; details: in vivo, read-out: GI
[22] = Phytotoxicity against Gossypium (cotton) assessed as growth inhibition at 15 g/ha post-emergence treatment measured after 15 days by crop-selectivity assay; format: organism-based; details: in vivo, read-out: GI
Triticum aestivum = assay: Phytotoxicity against Triticum aestivum (wheat) assessed as growth inhibition at 7.5 g/ha pre-emergence treatment measured after 15 days by crop-selectivity assay; format: organism-based; details: in vivo, other, 360 h; method in brief: as §1
[23] = Phytotoxicity against Glycine max (soybean) assessed as growth inhibition at 150 g/ha pre-emergence treatment measured after 15 days by crop-selectivity assay; format: organism-based; details: in vivo, read-out: GI
Setaria viridis [24] = assay: Herbicidal activity against Setaria viridis (green foxtail) assessed as weed growth inhibition at 75 g/ha post-emergence treatment […]; format: functional; details: read-out: GI; method in brief: as §2
[25] = system: Brassica rapa subsp. oleifera; assay: Phytotoxicity against Brassica rapa subsp. oleifera assessed as growth inhibition at 15 g/ha pre-emergence treatment measured after 15 days by crop-selectivity assay; format: organism-based; details: in vivo, other, 360 h
Abutilon theophrasti [26] = assay: Herbicidal activity against Abutilon theophrasti (velvetleaf) assessed as weed growth inhibition at 75 g/ha post-emergence treatment […]; format: functional; details: read-out: GI; method in brief: as §2
Setaria viridis [27] = assay: Herbicidal activity against Setaria viridis (green foxtail) assessed as weed growth inhibition at 75 g/ha pre-emergence treatment […]; format: functional; details: read-out: GI; method in brief: as §2
Zea mays [28] = assay: Phytotoxicity against Zea mays (maize) assessed as growth inhibition at 30 g/ha pre-emergence treatment measured after 15 days by crop-selectivity assay; format: organism-based; details: in vivo, other, 360 h; method in brief: as §1
Echinochloa crus-galli [29] = assay: Herbicidal activity against Echinochloa crus-galli (barnyard grass) (barnyard grass) assessed as weed growth inhibition at 75 g/ha post-emergence treatment […]; format: functional; details: read-out: GI; method in brief: as §2
[30] = Phytotoxicity against Brassica rapa subsp. oleifera assessed as growth inhibition at 30 g/ha pre-emergence treatment measured after 15 days by crop-selectivity assay; format: organism-based; details: in vivo, read-out: GI
Digitaria sanguinalis [31] = assay: Herbicidal activity against crabgrass Digitaria sanguinalis(hairy crabgrass) assessed as weed growth inhibition at post-emergence treatment […]; format: functional, organism-based; method in brief: as §2
Chenopodium album [32] = assay: Herbicidal activity against fat hen Chenopodium album assessed as weed growth inhibition at 75 g/ha post-emergence treatment […]; format: functional; details: read-out: GI; method in brief: as §2
[33] = Phytotoxicity against Glycine max (soybean) assessed as growth inhibition at 15 g/ha post-emergence treatment measured after 15 days by crop-selectivity assay; format: organism-based; details: in vivo, read-out: GI
Digitaria sanguinalis [34] = assay: Herbicidal activity against crabgrass Digitaria sanguinalis(hairy crabgrass) assessed as weed growth inhibition at 75 g/ha pre-emergence treatment […]; format: functional; details: read-out: GI; method in brief: as §2
[35] = Phytotoxicity against Brassica rapa subsp. oleifera assessed as growth inhibition at 30 g/ha post-emergence treatment measured after 15 days by crop-selectivity assay; format: organism-based; details: in vivo, read-out: GI
Zea mays [36] = assay: Phytotoxicity against Zea mays (maize) assessed as growth inhibition at 15 g/ha pre-emergence treatment measured after 15 days by crop-selectivity assay; format: organism-based; details: in vivo, other, 360 h; method in brief: as §1
Zea mays [37] = assay: Phytotoxicity against Zea mays (maize) assessed as growth inhibition at 7.5 g/ha pre-emergence treatment measured after 15 days by crop-selectivity assay; format: organism-based; details: in vivo, other, 360 h; method in brief: as §1

SMILES | inhibition at 360 h [1] [%] | inhibition at 360 h [2] [%] | inhibition at 360 h [3] [%] | inhibition at 360 h [4] [%] | inhibition at 360 h [5] [%] | inhibition at 360 h [6] [%] | inhibition at 360 h [7] [%] | inhibition of growth at 75 g/ha (Abutilon theophrasti [8]) [%] | inhibition at 360 h [9] [%] | inhibition of growth at 75 g/ha (Amaranthus blitum) [%] | growth inhibition (GI) (Gossypium [10]) | inhibition of growth at 75 g/ha (Echinochloa crus-galli [11]) [%] | inhibition at 360 h [12] [%] | inhibition at 360 h [13] [%] | growth inhibition (GI) (Gossypium [14]) | inhibition of growth at 75 g/ha (Digitaria sanguinalis [15]) [%] | growth inhibition (GI) (Glycine max [16]) | inhibition at 360 h [17] [%] | growth inhibition (GI) (Glycine max [18]) | growth inhibition (GI) [19] | also measured
C#CCN1C(=O)COc2cc(F)c(N3C(=O)c4ccc(F)cc4C3=O)cc21 | > 10 | 1 | > 10 | 1 | > 10 | > 10 | > 10 | > 80 | > 10 | > 80 | Non-toxic | > 80 | > 10 | > 10 | Non-toxic | > 80 | Non-toxic | > 10 | Non-toxic | Non-toxic | inhibition of growth at 75 g/ha (Chenopodium album [20]): > 80%; inhibition at 360 h [21]: > 10%; inhibition at 360 h [22]: > 10%; growth inhibition (GI) (Triticum aestivum): Non-toxic; inhibition at 360 h [23]: > 10%; inhibition of growth at 75 g/ha (Setaria viridis [24]): > 80%; growth inhibition (GI) [25]: Non-toxic; inhibition of growth at 75 g/ha (Abutilon theophrasti [26]): > 80%; inhibition of growth at 75 g/ha (Setaria viridis [27]): > 80%; growth inhibition (GI) (Zea mays [28]): Non-toxic; inhibition of growth at 75 g/ha (Echinochloa crus-galli [29]): > 80%; inhibition at 360 h [30]: > 10%; IC50 (Digitaria sanguinalis [31]): 4.8 g/ha; inhibition of growth at 75 g/ha (Chenopodium album [32]): > 80%; inhibition at 360 h [33]: > 10%; inhibition of growth at 75 g/ha (Digitaria sanguinalis [34]): > 80%; inhibition at 360 h [35]: > 10%; growth inhibition (GI) (Zea mays [36]): Non-toxic; growth inhibition (GI) (Zea mays [37]): Non-toxic
C#CCN1C(=O)COc2cc(F)c(N3C(=O)C4=C(CCCC4)C3=O)cc21 [FLUMIOXAZIN] | > 10 | > 10 | > 10 | > 10 | > 10 | > 10 | > 10 | > 80 | > 10 | > 80 | Non-toxic | > 80 | > 10 | > 10 | Non-toxic | > 80 | Non-toxic | > 10 | Non-toxic | Non-toxic | inhibition of growth at 75 g/ha (Chenopodium album [20]): > 80%; inhibition at 360 h [21]: > 10%; inhibition at 360 h [22]: > 10%; growth inhibition (GI) (Triticum aestivum): Non-toxic; inhibition at 360 h [23]: > 10%; inhibition of growth at 75 g/ha (Setaria viridis [24]): > 80%; growth inhibition (GI) [25]: Non-toxic; inhibition of growth at 75 g/ha (Abutilon theophrasti [26]): > 80%; inhibition of growth at 75 g/ha (Setaria viridis [27]): > 80%; growth inhibition (GI) (Zea mays [28]): Non-toxic; inhibition of growth at 75 g/ha (Echinochloa crus-galli [29]): > 80%; inhibition at 360 h [30]: > 10%; IC50 (Digitaria sanguinalis [31]): 2.5 g/ha; inhibition of growth at 75 g/ha (Chenopodium album [32]): > 80%; inhibition at 360 h [33]: > 10%; inhibition of growth at 75 g/ha (Digitaria sanguinalis [34]): > 80%; inhibition at 360 h [35]: > 10%; growth inhibition (GI) (Zea mays [36]): Non-toxic; growth inhibition (GI) (Zea mays [37]): Non-toxic

— ChEMBL document CHEMBL3045292, “Synthesis and herbicidal activity of 2-(7-fluoro-3-oxo- 3,4-dihydro-2H-benzo[b][1,4]oxazin-6-yl)isoindoline-1,3-diones” (J Agric Food Chem, 2005)
